Tests used:
[1] = IVIVE of total hepatic intrinsic clearance; type: in vitro ADME, human; details: for Hepatic CLint_vivo: model estimated; for total CLint_vivo estimated with HLMs and cytosol (subcellular fraction): subcellular fraction-based IVIVE
In short: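 Pooled human liver microsomes and cytosol from 150 adults (75 male, 75 female). […] In vitro CLint was scaled to the in vivo hepatic value using microsomal or cytosolic protein content and liver weight. Enzyme ontogeny was expressed as a fraction of adult expression.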

[2] = test system: expressed human CYP and CES enzymes; type: in vitro ADME; details: for total in vivo CLint estimated with expressed enzymes: expressed enzyme-based IVIVE; for metabolism profile (enzymes responsible): human hepatic CYP and CES enzymes
[3] = stated as known, no reference given; cited from earlier work
[4] = ref Willemin et al. (2015); cited from earlier work

SMILES	Hepatic CLint_vivo ([1]; person five) [L/h]	Hepatic CLint_vivo ([1]; person four) [L/h]	Hepatic CLint_vivo ([1]; person one) [L/h]	Hepatic CLint_vivo ([1]; person six) [L/h]	Hepatic CLint_vivo ([1]; person three) [L/h]	Hepatic CLint_vivo ([1]; person two) [L/h]	total in vivo CLint estimated with expressed enzymes [2]	metabolism profile (enzymes responsible) [2]	log Kow [3]	in vivo CLint in cryopreserved hepatocytes [4] [l/h/kg liver]	total CLint_vivo estimated with HLMs and cytosol (subcellular fraction) [1]	contribution of CES enzymes to human hepatic metabolism ([2]; IVIVE of expressed enzyme data)
Cc1c(COC(=O)[C@@H]2[C@H](/C=C(\Cl)C(F)(F)F)C2(C)C)cccc1-c1ccccc1 (racemic) [Bifenthrin, bifenthrin]	58	36	10	67	16	5	145 l/h/kg liver	metabolized only by CYP enzymes				
CC1(C)[C@H](C(=O)OCc2cccc(Oc3ccccc3)c2)[C@@H]1C=C(Cl)Cl [CPM, cis-permethrin]	186	115	34	217	51	20	70,481 l/h/kg liver	metabolized by CYP and CES enzymes	6.1	60	6,68 l/h/kg liver	more than 70%
CC1(C)[C@H](C(=O)O[C@H](C#N)c2cccc(Oc3ccccc3)c2)[C@@H]1C=C(Br)Br [DLM, deltamethrin]	2066	1282	375	2417	565	224	36,782 l/h/kg liver		4.61		7,418 l/h/kg liver	

— paper PMC6944222 (Toxicological Sciences, 2019)
